Laboratory results as given in ChEMBL document CHEMBL5058577, “EUbOPEN Chemogenomics Library 2 (Multiplex)” (2022).

Test system: U2OS
Assay: Multiplex assay against U2OS
Assay type: toxicity, cell-based
Conditions: human
Outline: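 Values for tubulin, mitochondrial-mass and membrane-permeability phenotypes are per cents of cells with healthy nuclei. These cells were identified by CellPathfinder machine-learning gating of live cells that had been stained at seeding with Hoechst33342, BioTracker Green Microtubule Cytoskeleton Dye, MitoTracker Red and Annexin V Alexa Fluor 680 and imaged on a CQ1 microscope at 37°C and 5% CO2 after compound addition. The gating first set Hoechst high-intensity objects apart from normal cells, then split normal cells into healthy, pyknosed or fragmented nuclei, and pyknosed cells into mitotic or apoptotic.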

[1] = 12 h, 1 µM, compound concentration 1 uM, replicate 1
[2] = 12 h, 1 µM, compound concentration 1 uM, replicate 2
[3] = 12 h, 10 µM, compound concentration 10 uM, replicate 1
[4] = 12 h, 10 µM, compound concentration 10 uM, replicate 2
[5] = 24 h, 1 µM, compound concentration 1 uM, replicate 1
[6] = 24 h, 1 µM, compound concentration 1 uM, replicate 2
[7] = 24 h, 10 µM, compound concentration 10 uM, replicate 1
[8] = 24 h, 10 µM, compound concentration 10 uM, replicate 2
[9] = 48 h, 1 µM, compound concentration 1 uM, replicate 1
[10] = 48 h, 1 µM, compound concentration 1 uM, replicate 2
[11] = 48 h, 10 µM, compound concentration 10 uM, replicate 1
[12] = 48 h, 10 µM, compound concentration 10 uM, replicate 2

`Cc1cnc(-c2cc(N3CCN(C(=O)CCS(C)(=O)=O)CC3)ncc2Cl)c(C)c1` was tested, and the “Population Apoptotic (%)” value [1] was 86%, the “Population Fragmented Nuclei (%)” value [1] was 37% and the “Population Healthy Nuclei (%)” value [1] was 54%. The “Population Hoechst High Intensity Objects (%)” value [1] was 2%, the “Population Membrane Permeable-Phenotype (%)” value [1] was 10% and the “Population Mitochondria Different-Phenotype (%)” value [1] was 1%. The “Population Mitotic Cells (%)” value [1] was 13%, the “Population Normal (%)” value [1] was 97% and the “Population Pyknosed Nuclei (%)” value [1] was 8%. For the same compound, the “Population Tubulin-Different-Phenotype (%)” value [1] was 2%, the “Total Cell Count” value [1] was 183 and the “Population Apoptotic (%)” value [2] was 100%. For the same compound, the “Population Fragmented Nuclei (%)” value [2] was 18%, the “Population Healthy Nuclei (%)” value [2] was 73% and the “Population Hoechst High Intensity Objects (%)” value [2] was 1%. The “Population Mitochondria Different-Phenotype (%)” value [2] was 7%, the “Population Mitotic Cells (%)” value [2] was 0% and the “Population Normal (%)” value [2] was 98%. The “Population Tubulin-Different-Phenotype (%)” value [2] was 7%, the “Total Cell Count” value [2] was 111 and the “Population Apoptotic (%)” value [3] was 85%. The “Population Fragmented Nuclei (%)” value [3] was 24%, the “Population Healthy Nuclei (%)” value [3] was 67% and the “Population Hoechst High Intensity Objects (%)” value [3] was 1%. The “Population Membrane Permeable-Phenotype (%)” value [3] was 4%, the “Population Mitochondria Different-Phenotype (%)” value [3] was 3% and the “Population Mitotic Cells (%)” value [3] was 14%. For the same compound, the “Population Normal (%)” value [3] was 98%, the “Population Pyknosed Nuclei (%)” value [3] was 8% and the “Population Tubulin-Different-Phenotype (%)” value [3] was 1%. The “Total Cell Count” value [3] was 258, the “Population Apoptotic (%)” value [4] was 75% and the “Population Fragmented Nuclei (%)” value [4] was 17%. For the same compound, the “Population Healthy Nuclei (%)” value [4] was 73%, the “Population Membrane Permeable-Phenotype (%)” value [4] was 20% and the “Population Mitochondria Different-Phenotype (%)” value [4] was 7%. The “Population Mitotic Cells (%)” value [4] was 25%, the “Population Pyknosed Nuclei (%)” value [4] was 9% and the “Population Tubulin-Different-Phenotype (%)” value [4] was 15%. For the same compound, the “Total Cell Count” value [4] was 88, the “Population Apoptotic (%)” value [5] was 80% and the “Population Fragmented Nuclei (%)” value [5] was 30%. The “Population Healthy Nuclei (%)” value [5] was 62%, the “Population Hoechst High Intensity Objects (%)” value [5] was 2% and the “Population Membrane Permeable-Phenotype (%)” value [5] was 5%. The “Population Mitochondria Different-Phenotype (%)” value [5] was 3%, the “Population Mitotic Cells (%)” value [5] was 20% and the “Population Normal (%)” value [5] was 97%. For the same compound, the “Population Pyknosed Nuclei (%)” value [5] was 6%, the “Population Tubulin-Different-Phenotype (%)” value [5] was 2% and the “Total Cell Count” value [5] was 220. For the same compound, the “Population Apoptotic (%)” value [6] was 90%, the “Population Fragmented Nuclei (%)” value [6] was 17% and the “Population Healthy Nuclei (%)” value [6] was 75%. The “Population Membrane Permeable-Phenotype (%)” value [6] was 8%, the “Population Mitochondria Different-Phenotype (%)” value [6] was 5% and the “Population Mitotic Cells (%)” value [6] was 10%. For the same compound, the “Population Pyknosed Nuclei (%)” value [6] was 7%, the “Population Tubulin-Different-Phenotype (%)” value [6] was 8% and the “Total Cell Count” value [6] was 136. The “Population Apoptotic (%)” value [7] was 80%, the “Population Fragmented Nuclei (%)” value [7] was 20% and the “Population Healthy Nuclei (%)” value [7] was 74%. The “Population Hoechst High Intensity Objects (%)” value [7] was 2%, the “Population Membrane Permeable-Phenotype (%)” value [7] was 4% and the “Population Mitochondria Different-Phenotype (%)” value [7] was 2%. For the same compound, the “Population Mitotic Cells (%)” value [7] was 20%, the “Population Normal (%)” value [7] was 97% and the “Population Pyknosed Nuclei (%)” value [7] was 4%. The “Population Tubulin-Different-Phenotype (%)” value [7] was 0%, the “Total Cell Count” value [7] was 309 and the “Population Apoptotic (%)” value [8] was 85%. For the same compound, the “Population Fragmented Nuclei (%)” value [8] was 21%, the “Population Healthy Nuclei (%)” value [8] was 64% and the “Population Hoechst High Intensity Objects (%)” value [8] was 0%. The “Population Membrane Permeable-Phenotype (%)” value [8] was 18%, the “Population Mitochondria Different-Phenotype (%)” value [8] was 1% and the “Population Mitotic Cells (%)” value [8] was 14%. The “Population Normal (%)” value [8] was 99%, the “Population Pyknosed Nuclei (%)” value [8] was 13% and the “Population Tubulin-Different-Phenotype (%)” value [8] was 7%. For the same compound, the “Total Cell Count” value [8] was 103, the “Population Apoptotic (%)” value [9] was 78% and the “Population Fragmented Nuclei (%)” value [9] was 29%. For the same compound, the “Population Healthy Nuclei (%)” value [9] was 63%, the “Population Hoechst High Intensity Objects (%)” value [9] was 0% and the “Population Membrane Permeable-Phenotype (%)” value [9] was 3%. The “Population Mitochondria Different-Phenotype (%)” value [9] was 2%, the “Population Mitotic Cells (%)” value [9] was 21% and the “Population Normal (%)” value [9] was 99%. For the same compound, the “Population Pyknosed Nuclei (%)” value [9] was 7%, the “Population Tubulin-Different-Phenotype (%)” value [9] was 1% and the “Total Cell Count” value [9] was 325. The “Population Apoptotic (%)” value [10] was 95%, the “Population Fragmented Nuclei (%)” value [10] was 15% and the “Population Healthy Nuclei (%)” value [10] was 73%. For the same compound, the “Population Hoechst High Intensity Objects (%)” value [10] was 1%, the “Population Membrane Permeable-Phenotype (%)” value [10] was 4% and the “Population Mitochondria Different-Phenotype (%)” value [10] was 5%. For the same compound, the “Population Mitotic Cells (%)” value [10] was 5%, the “Population Normal (%)” value [10] was 98% and the “Population Pyknosed Nuclei (%)” value [10] was 10%. For the same compound, the “Population Tubulin-Different-Phenotype (%)” value [10] was 3%, the “Total Cell Count” value [10] was 184 and the “Population Apoptotic (%)” value [11] was 94%. For the same compound, the “Population Fragmented Nuclei (%)” value [11] was 11%, the “Population Healthy Nuclei (%)” value [11] was 80% and the “Population Hoechst High Intensity Objects (%)” value [11] was 1%. For the same compound, the “Population Membrane Permeable-Phenotype (%)” value [11] was 4%, the “Population Mitochondria Different-Phenotype (%)” value [11] was 2% and the “Population Mitotic Cells (%)” value [11] was 5%. The “Population Normal (%)” value [11] was 98%, the “Population Pyknosed Nuclei (%)” value [11] was 7% and the “Population Tubulin-Different-Phenotype (%)” value [11] was 2%. For the same compound, the “Total Cell Count” value [11] was 485, the “Population Apoptotic (%)” value [12] was 100% and the “Population Fragmented Nuclei (%)” value [12] was 22%. For the same compound, the “Population Healthy Nuclei (%)” value [12] was 71%, the “Population Hoechst High Intensity Objects (%)” value [12] was 3% and the “Population Membrane Permeable-Phenotype (%)” value [12] was 13%. The “Population Mitochondria Different-Phenotype (%)” value [12] was 7%, the “Population Mitotic Cells (%)” value [12] was 0% and the “Population Normal (%)” value [12] was 96%. For the same compound, the “Population Pyknosed Nuclei (%)” value [12] was 5%, the “Population Tubulin-Different-Phenotype (%)” value [12] was 7% and the “Total Cell Count” value [12] was 141.
